Reference: the M2OR odorant receptor database

Columns and labels:
Settings in all cases: stereoisomer not certain
UniProt A2ATE5 = molecular target: T1, UniProt A2ATE5
T1 sequence (whole entry): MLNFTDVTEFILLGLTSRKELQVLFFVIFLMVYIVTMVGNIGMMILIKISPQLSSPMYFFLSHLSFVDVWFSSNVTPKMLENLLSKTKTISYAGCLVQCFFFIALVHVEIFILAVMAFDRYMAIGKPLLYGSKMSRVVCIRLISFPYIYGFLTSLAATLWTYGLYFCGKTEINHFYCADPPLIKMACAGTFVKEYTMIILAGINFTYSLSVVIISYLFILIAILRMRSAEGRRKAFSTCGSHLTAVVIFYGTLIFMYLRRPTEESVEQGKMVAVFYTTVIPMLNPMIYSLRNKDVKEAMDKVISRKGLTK
Summary of the method: (§1)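 Assay methods differ from source to source, frequently being transient luciferase assays in mammalian cell lines. For each receptor–molecule pair, the label responsive (active) applies when the original authors judged the measured signal statistically different from baseline, and non-responsive (inactive) applies otherwise.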

UniProt A2AVB0 = molecular target: T2, UniProt A2AVB0
T2 sequence (whole entry): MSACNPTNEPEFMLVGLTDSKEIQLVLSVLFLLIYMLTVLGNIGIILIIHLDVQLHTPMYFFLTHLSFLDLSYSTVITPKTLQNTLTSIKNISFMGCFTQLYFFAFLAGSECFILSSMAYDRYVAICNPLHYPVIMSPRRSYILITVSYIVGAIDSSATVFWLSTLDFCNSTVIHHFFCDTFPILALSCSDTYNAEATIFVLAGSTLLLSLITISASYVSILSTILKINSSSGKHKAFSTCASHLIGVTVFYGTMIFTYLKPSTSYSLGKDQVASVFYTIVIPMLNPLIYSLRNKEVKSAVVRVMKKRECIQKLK
Summary of the method: as §1

UniProt A2AVB5 = molecular target: T3, UniProt A2AVB5
T3 sequence (whole entry): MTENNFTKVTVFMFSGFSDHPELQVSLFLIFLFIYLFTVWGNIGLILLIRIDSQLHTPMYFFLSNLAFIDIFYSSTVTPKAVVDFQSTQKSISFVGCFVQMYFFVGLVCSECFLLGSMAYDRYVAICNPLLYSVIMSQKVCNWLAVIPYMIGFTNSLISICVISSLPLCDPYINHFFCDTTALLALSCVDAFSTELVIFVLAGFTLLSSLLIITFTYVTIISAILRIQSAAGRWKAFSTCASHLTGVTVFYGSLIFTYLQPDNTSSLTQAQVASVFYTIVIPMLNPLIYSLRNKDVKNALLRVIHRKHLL
Summary of the method: as §1

UniProt B2RVX8 = molecular target: T4, UniProt B2RVX8
T4 sequence (whole entry): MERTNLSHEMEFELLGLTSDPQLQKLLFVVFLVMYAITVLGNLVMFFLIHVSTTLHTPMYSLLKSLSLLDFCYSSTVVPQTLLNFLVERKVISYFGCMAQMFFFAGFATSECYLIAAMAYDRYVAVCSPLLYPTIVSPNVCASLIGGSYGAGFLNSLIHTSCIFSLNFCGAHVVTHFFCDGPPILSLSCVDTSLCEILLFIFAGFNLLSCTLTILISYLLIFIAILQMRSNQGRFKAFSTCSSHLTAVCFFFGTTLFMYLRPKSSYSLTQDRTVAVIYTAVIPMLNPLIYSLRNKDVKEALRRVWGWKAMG
Summary of the method: as §1

UniProt E9PVX1 = molecular target: T5, UniProt E9PVX1
T5 sequence (whole entry): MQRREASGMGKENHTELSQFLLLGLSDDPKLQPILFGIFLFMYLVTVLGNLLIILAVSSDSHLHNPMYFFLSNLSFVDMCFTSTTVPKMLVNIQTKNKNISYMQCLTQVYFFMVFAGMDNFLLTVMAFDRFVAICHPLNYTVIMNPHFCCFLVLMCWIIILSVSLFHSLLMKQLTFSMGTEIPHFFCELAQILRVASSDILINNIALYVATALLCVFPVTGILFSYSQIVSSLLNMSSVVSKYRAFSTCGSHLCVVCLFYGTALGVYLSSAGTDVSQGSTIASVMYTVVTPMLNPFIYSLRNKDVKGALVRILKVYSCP
Summary of the method: as §1

UniProt E9PZ66 = molecular target: T6, UniProt E9PZ66
T6 sequence (whole entry): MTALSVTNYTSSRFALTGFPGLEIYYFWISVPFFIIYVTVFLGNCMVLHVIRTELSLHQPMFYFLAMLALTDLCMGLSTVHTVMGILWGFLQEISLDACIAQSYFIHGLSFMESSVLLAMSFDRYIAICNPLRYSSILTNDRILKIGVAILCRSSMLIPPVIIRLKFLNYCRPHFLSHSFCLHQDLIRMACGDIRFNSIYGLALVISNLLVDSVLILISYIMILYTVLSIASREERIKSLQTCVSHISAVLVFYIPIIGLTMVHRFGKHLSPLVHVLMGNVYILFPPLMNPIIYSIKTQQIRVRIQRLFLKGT
Summary of the method: as §1

UniProt E9Q4X7 = molecular target: T7, UniProt E9Q4X7
T7 sequence (whole entry): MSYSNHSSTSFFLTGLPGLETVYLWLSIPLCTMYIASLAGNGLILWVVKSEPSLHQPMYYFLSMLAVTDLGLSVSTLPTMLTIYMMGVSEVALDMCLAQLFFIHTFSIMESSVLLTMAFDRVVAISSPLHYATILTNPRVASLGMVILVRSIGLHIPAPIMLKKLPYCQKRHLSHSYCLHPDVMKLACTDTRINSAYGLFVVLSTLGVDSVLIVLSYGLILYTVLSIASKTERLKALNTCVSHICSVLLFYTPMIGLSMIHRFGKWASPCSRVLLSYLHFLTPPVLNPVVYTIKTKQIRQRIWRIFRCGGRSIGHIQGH
Summary of the method: as §1

UniProt E9Q546 = molecular target: T8, UniProt E9Q546
T8 sequence (whole entry): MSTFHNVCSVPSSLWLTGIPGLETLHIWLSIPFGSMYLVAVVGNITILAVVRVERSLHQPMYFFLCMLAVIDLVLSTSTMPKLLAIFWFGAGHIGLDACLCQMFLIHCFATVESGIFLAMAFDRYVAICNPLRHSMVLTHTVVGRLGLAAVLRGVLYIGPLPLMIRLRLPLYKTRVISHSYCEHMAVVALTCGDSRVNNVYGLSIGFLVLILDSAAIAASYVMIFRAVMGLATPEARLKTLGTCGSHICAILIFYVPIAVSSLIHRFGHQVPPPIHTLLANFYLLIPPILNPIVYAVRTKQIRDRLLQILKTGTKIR
Summary of the method: as §1

UniProt E9Q6Z7 = molecular target: T9, UniProt E9Q6Z7
T9 sequence (whole entry): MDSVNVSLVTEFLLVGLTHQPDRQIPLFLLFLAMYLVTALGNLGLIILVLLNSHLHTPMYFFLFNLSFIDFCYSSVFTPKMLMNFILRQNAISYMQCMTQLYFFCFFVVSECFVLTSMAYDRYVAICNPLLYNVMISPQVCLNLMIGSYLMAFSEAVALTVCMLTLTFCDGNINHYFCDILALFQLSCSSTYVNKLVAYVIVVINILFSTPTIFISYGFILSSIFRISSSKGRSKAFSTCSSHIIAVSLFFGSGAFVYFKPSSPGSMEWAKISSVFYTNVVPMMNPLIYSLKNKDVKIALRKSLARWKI
Summary of the method: as §1

UniProt K7N609 = molecular target: T10, UniProt K7N609
T10 sequence (whole entry): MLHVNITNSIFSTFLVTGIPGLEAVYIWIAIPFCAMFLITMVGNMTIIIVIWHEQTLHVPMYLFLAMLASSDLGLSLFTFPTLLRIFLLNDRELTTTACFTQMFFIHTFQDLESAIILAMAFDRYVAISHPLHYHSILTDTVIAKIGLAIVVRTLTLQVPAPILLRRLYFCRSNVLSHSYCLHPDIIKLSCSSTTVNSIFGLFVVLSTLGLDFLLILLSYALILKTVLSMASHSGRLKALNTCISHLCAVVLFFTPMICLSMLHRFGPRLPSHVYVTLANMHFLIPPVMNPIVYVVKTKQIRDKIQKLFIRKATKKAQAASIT
Summary of the method: as §1

UniProt A2AVA9 = molecular target: UniProt A2AVA9
Chain of UniProt A2AVA9 (A2AVA9 as listed by the source): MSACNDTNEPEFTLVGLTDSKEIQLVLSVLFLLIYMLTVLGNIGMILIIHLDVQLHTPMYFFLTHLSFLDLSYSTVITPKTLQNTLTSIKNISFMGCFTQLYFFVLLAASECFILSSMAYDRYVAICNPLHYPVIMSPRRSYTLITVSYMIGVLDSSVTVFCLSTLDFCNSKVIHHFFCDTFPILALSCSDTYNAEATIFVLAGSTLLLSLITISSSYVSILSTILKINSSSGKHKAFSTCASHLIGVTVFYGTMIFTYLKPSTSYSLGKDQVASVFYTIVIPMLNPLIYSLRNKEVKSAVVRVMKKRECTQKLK
Summary of the method: as §1

UniProt A2AVC3 = molecular target: UniProt A2AVC3
Chain of UniProt A2AVC3 (A2AVC3 as listed by the source): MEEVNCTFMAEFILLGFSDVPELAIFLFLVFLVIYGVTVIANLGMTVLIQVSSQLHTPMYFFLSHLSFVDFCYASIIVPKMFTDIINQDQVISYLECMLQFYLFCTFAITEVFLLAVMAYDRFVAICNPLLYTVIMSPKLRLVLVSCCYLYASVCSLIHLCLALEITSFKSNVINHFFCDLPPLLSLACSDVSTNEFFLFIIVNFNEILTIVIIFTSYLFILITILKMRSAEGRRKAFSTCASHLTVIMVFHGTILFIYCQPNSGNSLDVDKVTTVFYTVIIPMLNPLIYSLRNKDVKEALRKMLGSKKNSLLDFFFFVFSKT
Summary of the method: as §1

UniProt E9PXH6 = molecular target: UniProt E9PXH6
Chain of UniProt E9PXH6 (E9PXH6 as listed by the source): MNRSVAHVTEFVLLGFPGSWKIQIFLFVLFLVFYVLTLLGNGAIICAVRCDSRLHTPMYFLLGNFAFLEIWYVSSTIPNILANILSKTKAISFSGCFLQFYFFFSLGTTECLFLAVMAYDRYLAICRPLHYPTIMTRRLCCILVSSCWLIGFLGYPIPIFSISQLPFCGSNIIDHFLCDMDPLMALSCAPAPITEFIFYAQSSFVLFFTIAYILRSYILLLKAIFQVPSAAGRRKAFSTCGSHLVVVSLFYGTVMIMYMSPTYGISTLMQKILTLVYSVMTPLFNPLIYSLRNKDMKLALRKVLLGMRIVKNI
Summary of the method: as §1

UniProt E9Q891 = molecular target: UniProt E9Q891
Chain of UniProt E9Q891 (E9Q891 as listed by the source): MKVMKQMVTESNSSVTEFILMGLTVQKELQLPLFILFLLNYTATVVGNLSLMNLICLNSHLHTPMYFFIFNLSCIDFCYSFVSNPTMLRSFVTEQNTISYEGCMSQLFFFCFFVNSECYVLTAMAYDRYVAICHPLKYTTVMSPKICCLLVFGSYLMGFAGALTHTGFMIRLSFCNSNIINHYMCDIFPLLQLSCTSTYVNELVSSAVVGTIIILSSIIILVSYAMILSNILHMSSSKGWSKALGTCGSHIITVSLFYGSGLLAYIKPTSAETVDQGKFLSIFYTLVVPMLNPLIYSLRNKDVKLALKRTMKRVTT
Summary of the method: as §1

UniProt K7N5T5 = molecular target: UniProt K7N5T5
Chain of UniProt K7N5T5 (K7N5T5 as listed by the source): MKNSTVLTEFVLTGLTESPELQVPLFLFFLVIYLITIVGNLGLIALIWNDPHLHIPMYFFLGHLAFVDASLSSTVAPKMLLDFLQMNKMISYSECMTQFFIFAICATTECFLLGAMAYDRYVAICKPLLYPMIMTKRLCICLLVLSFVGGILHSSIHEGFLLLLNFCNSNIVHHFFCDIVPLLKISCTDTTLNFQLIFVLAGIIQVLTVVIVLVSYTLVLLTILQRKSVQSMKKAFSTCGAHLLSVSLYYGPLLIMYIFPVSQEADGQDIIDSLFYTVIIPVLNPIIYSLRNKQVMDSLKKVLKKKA
Summary of the method: as §1

UniProt E9PX47 = molecular target: T11, UniProt E9PX47
T11 sequence (whole entry): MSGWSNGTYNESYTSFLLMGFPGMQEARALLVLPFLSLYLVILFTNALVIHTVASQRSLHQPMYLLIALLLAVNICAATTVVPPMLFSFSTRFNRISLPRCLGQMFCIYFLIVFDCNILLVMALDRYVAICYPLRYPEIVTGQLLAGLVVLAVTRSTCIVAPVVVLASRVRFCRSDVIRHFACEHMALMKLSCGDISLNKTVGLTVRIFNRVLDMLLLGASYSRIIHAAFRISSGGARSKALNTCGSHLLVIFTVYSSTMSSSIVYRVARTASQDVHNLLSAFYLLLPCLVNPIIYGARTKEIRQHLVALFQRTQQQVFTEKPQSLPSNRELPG
Summary of the method: as §1

UniProt E9PXN3 = molecular target: T12, UniProt E9PXN3
T12 sequence (whole entry): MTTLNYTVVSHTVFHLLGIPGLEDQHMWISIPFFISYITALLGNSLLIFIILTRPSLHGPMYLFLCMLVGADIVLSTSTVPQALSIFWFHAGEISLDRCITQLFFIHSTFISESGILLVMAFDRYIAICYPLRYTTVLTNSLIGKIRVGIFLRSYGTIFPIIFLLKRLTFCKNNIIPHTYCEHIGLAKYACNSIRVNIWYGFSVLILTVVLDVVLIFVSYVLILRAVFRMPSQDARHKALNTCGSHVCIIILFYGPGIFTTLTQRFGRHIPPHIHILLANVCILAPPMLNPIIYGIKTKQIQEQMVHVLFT
Summary of the method: as §1

Measured: odorant receptor agonist call

O=C1Cc2ccccc2O1
inactive: UniProt A2ATE5 | UniProt A2AVB0 | UniProt A2AVB5 | UniProt B2RVX8 | UniProt E9PVX1 | UniProt E9PZ66 | UniProt E9Q4X7 | UniProt E9Q546 | UniProt E9Q6Z7 | UniProt K7N609

CC12CCC(CC1=O)C2(C)C (configuration not stated)
inactive: UniProt A2ATE5 | UniProt A2AVB0 | UniProt A2AVB5 | UniProt B2RVX8 | UniProt E9PVX1 | UniProt E9PZ66 | UniProt E9Q4X7 | UniProt E9Q546 | UniProt E9Q6Z7 | UniProt K7N609

O=C1CCOc2ccccc21
active: UniProt A2AVA9 | UniProt A2AVB5 | UniProt E9PXH6 | UniProt E9Q891
inactive: UniProt A2ATE5 | UniProt A2AVB0 | UniProt A2AVC3 | UniProt B2RVX8 | UniProt E9PVX1 | UniProt E9PZ66 | UniProt E9Q4X7 | UniProt E9Q546 | UniProt E9Q6Z7 | UniProt K7N5T5 | UniProt K7N609

CC(=O)OCc1ccccc1
inactive: UniProt A2ATE5 | UniProt A2AVB0 | UniProt A2AVB5 | UniProt B2RVX8 | UniProt E9PVX1 | UniProt E9PZ66 | UniProt E9Q4X7 | UniProt E9Q546 | UniProt E9Q6Z7 | UniProt K7N609

CCCCOC=O
inactive: UniProt A2ATE5 | UniProt A2AVB0 | UniProt A2AVB5 | UniProt B2RVX8 | UniProt E9PVX1 | UniProt E9PZ66 | UniProt E9Q4X7 | UniProt E9Q546 | UniProt E9Q6Z7 | UniProt K7N609

CCCCCCCCO
inactive: UniProt A2ATE5 | UniProt A2AVB0 | UniProt A2AVB5 | UniProt B2RVX8 | UniProt E9PVX1 | UniProt E9PX47 | UniProt E9PXN3 | UniProt E9PZ66 | UniProt E9Q4X7 | UniProt E9Q546 | UniProt E9Q6Z7 | UniProt K7N609
